Measured values as given in ChEMBL document CHEMBL3745705, “Discovery of Oral VEGFR-2 Inhibitors with Prolonged Ocular Retention That Are Efficacious in Models of Wet Age-Related Macular Degeneration” (J Med Chem, 2015).
pIC50: −log10 of the molar value. ≈ marks a conversion by molar mass, not a printed value. One block for each compound: values may come before it.

Legend:
[1] = Aqueous solubility of the compound at pH 6.8; details: aqueous medium
Mus musculus [2] = species on record: Mus musculus; assay: animal or person; details: C57BL/6, po, read-out: INH
[3] = Volume of distribution at steady state in Brown Norway rat at 3 mg/kg, po or 1 mg/kg, iv by LC-MS/MS analysis; type: ADME, organism-based; details: in vivo, read-out: Vdss
Plasma [4] = assay: Dose normalized Cmax in Brown Norway rat plasma at 6 mg/kg, po; type: ADME, organism-based; details: in vivo
Rattus norvegicus [5] = assay: Oral bioavailability in Brown Norway rat at 3 mg/kg by LC-MS/MS analysis; type: ADME, organism-based; details: in vivo
[6] = Dose normalized drug uptake in Brown Norway rat retina at 6 mg/kg, po by LC-MS/MS analysis; type: ADME, organism-based; details: in vivo
[7] = biological target: Mast/stem cell growth factor receptor Kit (Homo sapiens, UniProt P10721); assay: Inhibition of c-Kit (unknown origin)
How it was run: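 Selectivity measured in a 62-kinase panel, with results reported as IC50 (µM).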

Rattus norvegicus [8] = assay: AUC (0 to 8 hrs) in Brown Norway rat at 3 mg/kg, po by LC-MS/MS analysis; type: ADME, organism-based; parameters: dose 3 mg/kg, time < 8 hr, route oral; details: in vivo
[9] = Dose normalized drug uptake in Brown Norway rat posteior eye cup at 6 mg/kg, po; type: ADME, organism-based; details: in vivo
[10] = Dose normalized Cmax in Brown Norway rat posteior eye cup at 6 mg/kg, po; type: ADME, organism-based; details: in vivo
Mus musculus [11] = assay: Antiangiogenic activity in po dosed C57BL/6 mouse laser-induced choroidal neovascularization assessed as inhibition of neovascular lesion formation administered qd for 6 days measured on day 7 by microscopic analysis; type: functional; details: C57BL/6, po
[12] = Dose normalized Cmax in Brown Norway rat retina at 6 mg/kg, po; type: ADME, organism-based; details: in vivo
[13] = Dose normalized AUC (0 to 24 hrs) in Brown Norway rat retina at 6 mg/kg, po; type: ADME, organism-based; details: in vivo
Rattus norvegicus [14] = assay: Antiangiogenic activity in po dosed Brown Norway rat laser-induced choroidal neovascularization model assessed as inhibition of neovascular lesion formation administered qd for 14 days by microscopic analysis; type: functional; details: 336 h
How it was run: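 Male Brown Norway rats, about 12 weeks old, dosed by oral gavage starting about 1 h before laser. Lesions were made under ketamine/xylazine i.p. (40–80 / 5–10 mg/kg) with 532 nm laser pulses (30 ms, 190 mW, 200 µm spot), about 4 lesions per eye and 10 rats per group. Vessels were labelled with i.v. 2,000 kD FITC dextran, eyes fixed in 4% paraformaldehyde, and CNV area measured blinded.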

[15] = Dose normalized AUC (0 to 24 hrs) in Brown Norway rat posteior eye cup at 6 mg/kg, po; type: ADME, organism-based; details: in vivo
Plasma [16] = assay: Dose normalized plasma concentration in Brown Norway rat plasma at 6 mg/kg, po measured at 24 hrs by LC-MS/MS analysis; type: ADME, organism-based; details: in vivo
[17] = Half life in Brown Norway rat at 3 mg/kg, po or 1 mg/kg, iv by LC-MS/MS analysis; type: ADME, organism-based; details: in vivo
[18] = Cmax in Brown Norway rat at 3 mg/kg, po or 1 mg/kg, iv by LC-MS/MS analysis; type: ADME, organism-based; details: in vivo
Plasma [19] = assay: Dose normalized AUC (0 to 24 hrs) in Brown Norway rat plasma at 6 mg/kg, po; type: ADME, organism-based; details: in vivo
Plasma [20] = assay: Dose normalized plasma concentration in Brown Norway rat plasma at 2 mg/kg, po measured at 24 hrs by LC-MS/MS analysis; type: ADME, organism-based; details: in vivo
How it was run: (§1)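 Single oral dose to three-month-old Brown Norway rats as a suspension in 0.5% MC/0.1% tween 80, WFI. Retina, posterior eye cup (RPE/choroid/sclera) and plasma collected from 2 rats per time point up to 144 h. Tissues homogenized, plasma proteins precipitated, drug quantified by LC-MS/MS.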

Plasma [21] = assay: Dose normalized Cmax in Brown Norway rat plasma at 2 mg/kg, po; type: ADME, organism-based; details: in vivo; how it was run: as §1
[22] = biological target: Voltage-gated inwardly rectifying potassium channel KCNH2 (Homo sapiens, UniProt Q12809); assay: Inhibition of human ERG channel by automated Q-patch assay
[23] = Dose normalized AUC (0 to 24 hrs) in Brown Norway rat retina at 2 mg/kg, po; type: ADME, organism-based; details: in vivo
[24] = Dose normalized Cmax in Brown Norway rat posteior eye cup at 2 mg/kg, po; type: ADME, organism-based; details: in vivo; how it was run: as §1
[25] = Dose normalized drug uptake in Brown Norway rat retina at 2 mg/kg, po by LC-MS/MS analysis; type: ADME, organism-based; details: in vivo; how it was run: as §1
Plasma [26] = assay: Dose normalized AUC (0 to 24 hrs) in Brown Norway rat plasma at 2 mg/kg, po; type: ADME, organism-based; details: in vivo
[27] = Drug uptake in Brown Norway rat posteior eye cup at 2 mg/kg, po; type: ADME, organism-based; details: in vivo; how it was run: as §1
[28] = Dose normalized AUC (0 to 24 hrs) in Brown Norway rat posteior eye cup at 2 mg/kg, po; type: ADME, organism-based; details: in vivo
[29] = Dose normalized Cmax in Brown Norway rat retina at 2 mg/kg, po; type: ADME, organism-based; details: in vivo; how it was run: as §1
[30] = Half life in Brown Norway rat at 10 mg/kg, po or 1 mg/kg, iv by LC-MS/MS analysis; type: ADME, organism-based; details: in vivo
How it was run: (§2)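 Brown Norway rats dosed i.v. at 1 mg/kg (n = 2; NMP/PG/cremophorEL/PBS or NMP/PEG 300/WFI vehicle) or p.o. at 3 or 10 mg/kg (n = 3; 0.5% MC/0.1% tween 80, WFI). Clearance, Vdss, t1/2, Cmax, AUC 0-8h and oral bioavailability calculated from plasma levels.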

[31] = Cmax in Brown Norway rat at 10 mg/kg, po or 1 mg/kg, iv by LC-MS/MS analysis; type: ADME, organism-based; details: in vivo; how it was run: as §2
Rattus norvegicus [32] = assay: Oral bioavailability in Brown Norway rat at 10 mg/kg by LC-MS/MS analysis; type: ADME, organism-based; details: in vivo; how it was run: as §2
Rattus norvegicus [33] = assay: AUC (0 to 8 hrs) in Brown Norway rat at 10 mg/kg, po by LC-MS/MS analysis; type: ADME, organism-based; parameters: dose 10 mg/kg, time < 8 hr, route oral; details: in vivo
[34] = Volume of distribution at steady state in Brown Norway rat at 10 mg/kg, po or 1 mg/kg, iv by LC-MS/MS analysis; type: ADME, organism-based; details: in vivo, read-out: Vdss; how it was run: as §2

Voltage-gated inwardly rectifying potassium channel KCNH2, sequence (Q12809 whole entry): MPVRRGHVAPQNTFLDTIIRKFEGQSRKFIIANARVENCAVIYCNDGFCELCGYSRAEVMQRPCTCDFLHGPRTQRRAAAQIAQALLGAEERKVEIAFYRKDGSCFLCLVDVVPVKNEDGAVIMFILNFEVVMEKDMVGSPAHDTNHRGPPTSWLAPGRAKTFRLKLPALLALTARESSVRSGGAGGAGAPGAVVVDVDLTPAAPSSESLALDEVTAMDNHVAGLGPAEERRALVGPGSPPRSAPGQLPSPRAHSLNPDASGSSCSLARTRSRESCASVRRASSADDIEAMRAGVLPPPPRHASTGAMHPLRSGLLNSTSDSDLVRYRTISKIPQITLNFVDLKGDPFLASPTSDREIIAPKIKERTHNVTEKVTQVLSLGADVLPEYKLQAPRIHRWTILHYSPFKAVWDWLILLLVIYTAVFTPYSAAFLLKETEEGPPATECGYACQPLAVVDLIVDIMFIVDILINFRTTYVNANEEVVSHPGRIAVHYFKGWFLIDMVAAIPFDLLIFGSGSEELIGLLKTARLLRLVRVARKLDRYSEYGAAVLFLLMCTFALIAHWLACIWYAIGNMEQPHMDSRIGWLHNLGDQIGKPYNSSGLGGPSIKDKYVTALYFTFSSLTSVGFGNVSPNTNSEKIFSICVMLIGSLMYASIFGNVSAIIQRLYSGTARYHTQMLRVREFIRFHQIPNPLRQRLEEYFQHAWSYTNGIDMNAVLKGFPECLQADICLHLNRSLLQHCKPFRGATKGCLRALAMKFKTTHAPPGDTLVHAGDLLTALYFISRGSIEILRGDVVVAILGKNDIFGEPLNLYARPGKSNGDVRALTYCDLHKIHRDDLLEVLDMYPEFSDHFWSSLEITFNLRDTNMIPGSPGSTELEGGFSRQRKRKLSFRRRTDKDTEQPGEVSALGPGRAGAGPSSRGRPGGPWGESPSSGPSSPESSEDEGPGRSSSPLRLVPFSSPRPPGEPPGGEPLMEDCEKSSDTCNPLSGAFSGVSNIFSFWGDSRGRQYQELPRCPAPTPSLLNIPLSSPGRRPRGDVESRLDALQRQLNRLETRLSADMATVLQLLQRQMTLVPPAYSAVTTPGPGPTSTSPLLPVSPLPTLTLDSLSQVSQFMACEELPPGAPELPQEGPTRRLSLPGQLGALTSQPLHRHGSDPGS
Mast/stem cell growth factor receptor Kit, sequence (P10721 whole entry): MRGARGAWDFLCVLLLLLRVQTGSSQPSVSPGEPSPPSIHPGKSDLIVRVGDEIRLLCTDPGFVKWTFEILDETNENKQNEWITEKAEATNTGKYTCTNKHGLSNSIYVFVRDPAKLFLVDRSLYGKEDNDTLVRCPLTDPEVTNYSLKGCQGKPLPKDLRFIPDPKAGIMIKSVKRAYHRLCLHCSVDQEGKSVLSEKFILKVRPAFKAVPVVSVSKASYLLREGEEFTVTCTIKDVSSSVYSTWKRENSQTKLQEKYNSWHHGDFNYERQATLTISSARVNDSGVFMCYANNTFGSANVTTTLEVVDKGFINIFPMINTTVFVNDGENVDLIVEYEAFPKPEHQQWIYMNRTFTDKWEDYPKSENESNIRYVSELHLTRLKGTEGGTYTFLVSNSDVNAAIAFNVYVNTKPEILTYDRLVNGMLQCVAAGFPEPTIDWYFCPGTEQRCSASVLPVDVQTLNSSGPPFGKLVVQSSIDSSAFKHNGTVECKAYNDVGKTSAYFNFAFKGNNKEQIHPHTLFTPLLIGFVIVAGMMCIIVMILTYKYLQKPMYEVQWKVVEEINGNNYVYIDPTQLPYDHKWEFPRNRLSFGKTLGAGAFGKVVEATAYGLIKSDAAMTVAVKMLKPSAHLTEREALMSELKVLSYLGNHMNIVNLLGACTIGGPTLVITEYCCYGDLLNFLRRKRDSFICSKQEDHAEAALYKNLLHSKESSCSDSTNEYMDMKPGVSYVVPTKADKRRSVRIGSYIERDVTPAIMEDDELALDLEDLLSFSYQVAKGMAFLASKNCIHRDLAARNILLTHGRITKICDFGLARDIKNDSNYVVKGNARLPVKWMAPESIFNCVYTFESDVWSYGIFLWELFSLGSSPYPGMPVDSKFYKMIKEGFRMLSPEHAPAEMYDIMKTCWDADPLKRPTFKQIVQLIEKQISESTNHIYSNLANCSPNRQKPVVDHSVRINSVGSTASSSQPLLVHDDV

solubility [1]: 190 µM (≈ 76.1 µg/mL)
SMILES: Cc1cncc(NC(=O)n2ccc3cc(Oc4ncnc5c4CCNC5)ccc32)c1

SMILES: C[C@@H]1Cc2c(ncnc2Oc2ccc3c(ccn3C(=O)Nc3cc(C4(C)CC4)[nH]n3)c2)CN1
inhibition in vivo at 10 mg/kg (Mus musculus [2]): 48%

SMILES: C[C@H]1NCc2ncnc(Oc3ccc4c(ccn4C(=O)Nc4cccc(C(F)(F)F)c4)c3)c21
inhibition in vivo at 10 mg/kg (Mus musculus [2]): 0%

solubility [1]: 64 µM (≈ 28.3 µg/mL)
SMILES: CNCc1cc(Oc2ccc3c(ccn3C(=O)Nc3cccc(C(F)(F)F)c3)c2)ncn1
inhibition in vivo at 10 mg/kg (Mus musculus [2]): 67%

Vd [3]: 5.6 L/kg
Cmax/dose (Plasma [4]): 68 nM/mg/kg
F (Rattus norvegicus [5]): 81%
Druguptake/dose [6]: 122 nM/mg/kg
pIC50 [7]: 6.22
AUC (Rattus norvegicus [8]): 2.49 µM·h
Druguptake/dose [9]: 1067 nM/mg/kg
Cmax/dose [10]: 1067 nM/mg/kg
Cmax/dose [12]: 170 nM/mg/kg
AUC/dose [13]: 3215 nM·h/mg/kg
AUC/dose [15]: 22266 nM·h/mg/kg
Cp/dose (Plasma [16]): 1.6 nM/mg/kg
half-life [17]: 2.3 h
Cmax [18]: 514 nM
AUC/dose (Plasma [19]): 598 nM·h/mg/kg
SMILES: C[C@H]1Cc2c(ncnc2Oc2ccc3c(ccn3C(=O)Nc3cc(C4(C)CC4)n[nH]3)c2)CN1
inhibition in vivo at 10 mg/kg (Mus musculus [2]): 67%
ED50 (Mus musculus [11]): 3.4 mg/kg
ED90 (Mus musculus [11]): 19.6 mg/kg
ED50 (Rattus norvegicus [14]): 2.9 mg/kg
ED90 (Rattus norvegicus [14]): 14.6 mg/kg

SMILES: CC(=O)N1CCc2c(ncnc2Oc2ccc3c(ccn3C(=O)Nc3cccc(C(F)(F)F)c3)c2)C1
inhibition in vivo at 10 mg/kg (Mus musculus [2]): 0%

Vd [3]: 0.5 L/kg
F (Rattus norvegicus [5]): 100%
AUC (Rattus norvegicus [8]): 29.4 µM·h
Cp/dose (Plasma [20]): 6 nM/mg/kg
Cmax/dose (Plasma [21]): 3225 nM/mg/kg
solubility [1]: 110 µM (≈ 44.3 µg/mL)
AUC/dose [23]: 2692 nM·h/mg/kg
Cmax/dose [24]: 5293 nM/mg/kg
Druguptake/dose [25]: 65 nM/mg/kg
half-life [17]: 1.2 h
AUC/dose (Plasma [26]): 15014 nM·h/mg/kg
Cmax [18]: 11000 nM
Druguptake/dose [27]: 3344 nM/mg/kg
AUC/dose [28]: 92954 nM·h/mg/kg
Cmax/dose [29]: 337 nM/mg/kg
SMILES: O=C(Nc1cc(C2CC2)on1)n1ccc2cc(Oc3ncnc4c3CNC4)ccc21
inhibition in vivo at 10 mg/kg (Mus musculus [2]): 98%
pIC50 [22]: < 4.52
ED50 (Mus musculus [11]): 1.8 mg/kg
ED90 (Mus musculus [11]): 4.8 mg/kg
ED50 (Rattus norvegicus [14]): 0.7 mg/kg
ED90 (Rattus norvegicus [14]): 2.7 mg/kg

SMILES: O=C(Nc1cccc(C(F)(F)F)c1)n1ccc2cc(Oc3ncnc4c3CNC4)ccc21
inhibition in vivo at 10 mg/kg (Mus musculus [2]): 68%
ED50 (Mus musculus [11]): 6.9 mg/kg
ED90 (Mus musculus [11]): 31 mg/kg

SMILES: O=C(Nc1cccc(C(F)(F)F)c1)n1ccc2cc(Oc3ncnc4c3CNCC4)ccc21
inhibition in vivo at 10 mg/kg (Mus musculus [2]): 0%

Cmax/dose (Plasma [4]): 33 nM/mg/kg
Druguptake/dose [6]: 13 nM/mg/kg
half-life [30]: 2.7 h
Druguptake/dose [9]: 102 nM/mg/kg
solubility [1]: 252 µM (≈ 108 µg/mL)
Cmax/dose [10]: 110 nM/mg/kg
Cmax [31]: 505 nM
Cmax/dose [12]: 15 nM/mg/kg
AUC/dose [13]: 310 nM·h/mg/kg
F (Rattus norvegicus [32]): 51%
AUC/dose [15]: 2386 nM·h/mg/kg
Cp/dose (Plasma [16]): 0.7 nM/mg/kg
AUC (Rattus norvegicus [33]): 1.12 µM·h
AUC/dose (Plasma [19]): 166 nM·h/mg/kg
Vd [34]: 22 L/kg
SMILES: CC1(c2cc(NC(=O)n3ccc4cc(Oc5ncnc6c5CCNC6)ccc43)n[nH]2)CC1
inhibition in vivo at 10 mg/kg (Mus musculus [2]): 64%
ED50 (Mus musculus [11]): 7.8 mg/kg
ED90 (Mus musculus [11]): 25.3 mg/kg
ED50 (Rattus norvegicus [14]): 2.7 mg/kg
ED90 (Rattus norvegicus [14]): 13.6 mg/kg

SMILES: C[C@@H]1NCc2ncnc(Oc3ccc4c(ccn4C(=O)Nc4cccc(C(F)(F)F)c4)c3)c21
inhibition in vivo at 10 mg/kg (Mus musculus [2]): 41%

solubility [1]: 167 µM (≈ 72.2 µg/mL)
SMILES: CC(C)(C)c1cc(NC(=O)n2ccc3cc(Oc4ncnc5c4CCNC5)ccc32)no1
inhibition in vivo at 10 mg/kg (Mus musculus [2]): 83%
pIC50 [22]: 5.15

SMILES: O=C(Nc1cccc(C(F)(F)F)c1)n1ccc2cc(Oc3cc(CO)ncn3)ccc21
inhibition in vivo at 10 mg/kg (Mus musculus [2]): 45%

SMILES: C[C@H]1Cc2c(ncnc2Oc2ccc3c(ccn3C(=O)Nc3cc(C(C)(C)C)on3)c2)CN1
inhibition in vivo at 10 mg/kg (Mus musculus [2]): 96%

SMILES: CNCc1cc(Oc2ccc3c(ccn3C(=O)Nc3ccc(F)c(C(F)(F)F)c3)c2)ncn1
inhibition in vivo at 10 mg/kg (Mus musculus [2]): 92%
